# Assay results reported in ChEMBL document CHEMBL3525937, “Drug efflux transporter multidrug resistance-associated protein 5 affects sensitivity of pancreatic cancer cell lines to the nucleoside anticancer drug 5-fluorouracil” (Drug Metab Dispos, 2011).
# Activity calls are given as the source filed them. The calls are words filed in the database; no cut-off is given here.
# How the values were obtained:
# [1] = Cytotoxicity against human Aspc-1 cells by crystal violet staining; format: functional, cell-based; conditions: ASPC1
# In short: (§1)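 Cells plated at 5000–10,000 per well and left 24 h, then exposed to drug in medium for the set time at 37°C, 5% CO2. Washed with PBS, fixed 15 min in 4% paraformaldehyde and stained 5 min with 0.5% crystal violet in methanol. Lysed in 1% SDS, OD read at 570 nm with untreated cells as 100%. IC50 fitted by nonlinear sigmoidal regression over at least five concentrations, each in triplicate; three independent experiments.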
# [2] = Cytotoxicity against human MRP5 knockdown Patu-02 cells assessed as increase of cell death at 33 uM after 48 hrs using propidium iodide staining by cytofluorometric analysis; format: functional
# In short: (§2)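 Patu-02 cells stably transfected with an MRP5 siRNA expression vector or empty vector (hygromycin B selected, single-cell cloned, RT-PCR screened) were exposed to 5-FU (3.3–100 M) for 48 h. Cell death was measured as PI uptake (2 g/ml, 5 min, 4°C, dark) by flow cytometry on 10,000 gated cells. Three assays were run in triplicate.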
# [3] = Cytotoxicity against human MRP5 knockdown Patu-02 cells assessed as increase of cell death at 3.3 uM after 48 hrs using propidium iodide staining by cytofluorometric analysis; format: functional; in short: as §2
# [4] = Cytotoxicity against human Colo-357 cells assessed as cell killing at 3 uM after 48 hrs using propidium iodide staining by cytofluorometric analysis; format: functional, COLO357
# In short: (§3)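 Colo-357 cells stably transfected with pcDNA3.1/hygro-MRP5 or empty vector were cultured with 5-FU (1–33 M) for 48 h. Cells were harvested, stained with 2 g/ml propidium iodide in PBS for 5 min at 4°C in the dark, and PI uptake was read by flow cytometry (10,000 cells, debris gated out). Values are the percentage of dead cells from three assays in triplicate.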
# PaTu 8988t = experiment: Induction of thymidylate synthase expression in human Patu-T cells after 6 months by RT-PCR analysis relative to control; format: functional, cell-based
# In short: (§4)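 Patu-8988T cells were cultured 6 months with increasing 5-FU, then kept at least 1 week drug-free. Transcripts were quantified by real-time RT-PCR on 20 ng cDNA with a Tris/KCl/MgCl2 platinum Taq master mix and ROX reference. Expression is reported relative to untreated parental Patu-T cells.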
# [5] = Cytotoxicity against human Patu-02 cells by crystal violet staining; format: functional, cell-based; in short: as §1
# [6] = Cytotoxicity against human Colo-357 cells assessed as cell killing at 1 uM after 48 hrs using propidium iodide staining by cytofluorometric analysis; format: functional, COLO357; in short: as §3
# [7] = Cytotoxicity against human Colo-357 cells assessed as cell killing at 33 uM after 48 hrs using propidium iodide staining by cytofluorometric analysis; format: functional, COLO357; in short: as §3
# [8] = Cytotoxicity against human Colo-357 cells expressing MRP5 assessed as cell killing at 1 uM after 48 hrs using propidium iodide staining by cytofluorometric analysis; format: functional, COLO357; in short: as §3
# [9] = Cytotoxicity against human 5-FU-resistant Patu-T cells by crystal violet staining; format: functional, cell-based; conditions: PaTu 8988t
# In short: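 Patu-8988T subclones were selected with rising 5-FU over 6 months, then kept drug-free at least 1 week. Cells were plated at 5000–10,000/well, left 24 h, then drug-exposed. They were fixed in 4% paraformaldehyde, stained with 0.5% crystal violet in methanol, lysed in 1% SDS, and read at OD 570 nm against untreated cells (100%). At least five concentrations were tested in triplicate, and IC50 was obtained by sigmoidal nonlinear regression.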
# [10] = Cytotoxicity against human Colo-357 cells expressing MRP5 assessed as cell killing at 33 uM after 48 hrs using propidium iodide staining by cytofluorometric analysis; format: functional, COLO357; in short: as §3
# MRP5 [11] = experiment: Induction of MRP5 expression in human MRP5 vector transfected Colo-357 cells by RT-PCR analysis relative to control; format: cell-based, COLO357; conditions: Colo-357 cells transfected with human MRP5 vector, read-out: FC
# In short: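 Colo-357 cells were transfected with pcDNA3.1/hygro-MRP5 or empty vector, split after 48 h and selected in hygromycin B. MRP5 mRNA was measured by quantitative real-time RT-PCR (20 ng cDNA) relative to the vector-only clone.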
# MRP4 = experiment: Induction of MRP4 expression in human Patu-T cells after 6 months by RT-PCR analysis relative to control; format: cell-based, PaTu 8988t; conditions: read-out: FC; in short: as §4
# [12] = Cytotoxicity against human Colo-357 cells expressing MRP5 assessed as cell killing at 3 uM after 48 hrs using propidium iodide staining by cytofluorometric analysis; format: functional, COLO357; in short: as §3
# [13] = Cytotoxicity against human MRP5 knockdown Patu-02 cells assessed as increase of cell death at 100 uM after 48 hrs using propidium iodide staining by cytofluorometric analysis; format: functional; in short: as §2
# [14] = target: T1, ATP-binding cassette sub-family C member 5 (Homo sapiens, UniProt O15440); experiment: Activity at MRP5 in human Colo-357 cells assessed as increase of drug efflux after 60 mins relative to wild type cells; format: ADME, cell-based; conditions: colo357, 1 h
# T1 sequence (O15440 whole entry): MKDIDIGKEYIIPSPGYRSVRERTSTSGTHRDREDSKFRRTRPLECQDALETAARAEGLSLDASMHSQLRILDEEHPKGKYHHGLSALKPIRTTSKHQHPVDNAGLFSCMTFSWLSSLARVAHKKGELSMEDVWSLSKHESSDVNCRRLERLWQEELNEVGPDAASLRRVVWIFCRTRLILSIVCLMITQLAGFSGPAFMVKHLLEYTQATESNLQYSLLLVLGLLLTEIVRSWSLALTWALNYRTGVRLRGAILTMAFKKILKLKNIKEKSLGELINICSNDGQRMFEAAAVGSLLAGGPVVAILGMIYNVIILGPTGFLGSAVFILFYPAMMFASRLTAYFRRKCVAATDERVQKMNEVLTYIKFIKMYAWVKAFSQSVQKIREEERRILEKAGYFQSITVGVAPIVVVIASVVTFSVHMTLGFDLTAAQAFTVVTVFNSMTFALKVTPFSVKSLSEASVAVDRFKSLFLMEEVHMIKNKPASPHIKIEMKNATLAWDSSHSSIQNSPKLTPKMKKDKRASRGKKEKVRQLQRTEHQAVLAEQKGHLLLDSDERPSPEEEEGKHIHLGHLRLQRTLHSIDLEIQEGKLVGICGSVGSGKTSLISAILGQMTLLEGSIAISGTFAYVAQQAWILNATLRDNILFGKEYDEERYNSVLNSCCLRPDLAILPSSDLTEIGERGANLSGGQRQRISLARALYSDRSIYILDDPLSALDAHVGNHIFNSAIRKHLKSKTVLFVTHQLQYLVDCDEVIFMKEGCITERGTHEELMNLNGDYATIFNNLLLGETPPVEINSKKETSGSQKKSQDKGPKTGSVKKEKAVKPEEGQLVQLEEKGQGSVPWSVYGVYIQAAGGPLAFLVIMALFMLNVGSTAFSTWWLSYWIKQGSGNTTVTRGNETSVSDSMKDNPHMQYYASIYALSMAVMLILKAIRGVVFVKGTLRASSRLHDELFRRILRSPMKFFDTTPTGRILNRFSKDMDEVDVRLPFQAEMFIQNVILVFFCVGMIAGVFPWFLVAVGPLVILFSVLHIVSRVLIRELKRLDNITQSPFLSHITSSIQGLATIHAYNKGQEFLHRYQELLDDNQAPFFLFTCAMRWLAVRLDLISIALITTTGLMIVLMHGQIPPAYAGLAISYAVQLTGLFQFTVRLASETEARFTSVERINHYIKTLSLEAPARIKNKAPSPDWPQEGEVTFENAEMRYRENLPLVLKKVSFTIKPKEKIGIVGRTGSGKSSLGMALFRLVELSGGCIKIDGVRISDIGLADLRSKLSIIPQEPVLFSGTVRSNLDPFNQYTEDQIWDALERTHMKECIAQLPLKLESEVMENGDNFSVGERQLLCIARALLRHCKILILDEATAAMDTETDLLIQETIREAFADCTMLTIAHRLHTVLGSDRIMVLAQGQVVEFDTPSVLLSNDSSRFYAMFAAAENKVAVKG
# In short: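 Transfected Colo-357 cells seeded in triplicate were preloaded 2 h with [14C]5-FU in energy-depletion medium (glucose-free, pyruvate-free, sodium azide). After two washes, medium was switched to ordinary drug-free growth medium, and medium radioactivity was sampled at time points over 60 min. Results are expressed as released radioactivity relative to radioactivity accumulated during loading.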
# [15] = Cytotoxicity against human Patu-02 cells assessed as increase of cell death at 10 uM after 48 hrs using propidium iodide staining by cytofluorometric analysis; format: functional; in short: as §2
# [16] = Cytotoxicity against human Colo-357 cells expressing MRP5 assessed as cell killing at 10 uM after 48 hrs using propidium iodide staining by cytofluorometric analysis; format: functional, COLO357; in short: as §3
# [17] = Cytotoxicity against human MRP5 knockdown Patu-02 cells assessed as increase of cell death at 10 uM after 48 hrs using propidium iodide staining by cytofluorometric analysis; format: functional; in short: as §2
# [18] = Cytotoxicity against human Patu-S cells by crystal violet staining; format: functional, cell-based; in short: as §1
# [19] = Cytotoxicity against human Patu-02 cells assessed as increase of cell death at 33 uM after 48 hrs using propidium iodide staining by cytofluorometric analysis; format: functional; in short: as §2
# [20] = Cytotoxicity against human Patu-02 cells assessed as increase of cell death at 100 uM after 48 hrs using propidium iodide staining by cytofluorometric analysis; format: functional; in short: as §2
# MRP5 [21] = experiment: Induction of MRP5 expression in human Patu-T cells after 6 months by RT-PCR analysis relative to control; format: cell-based, PaTu 8988t; conditions: read-out: FC; in short: as §4
# [22] = Cytotoxicity against human Colo-357 cells assessed as cell killing at 10 uM after 48 hrs using propidium iodide staining by cytofluorometric analysis; format: functional, COLO357; in short: as §3
# DAN-G = experiment: Cytotoxicity against human DAN-G cells by crystal violet staining; format: functional, cell-based; in short: as §1
# [23] = Cytotoxicity against human PANC1 cells by crystal violet staining; format: functional, cell-based; conditions: PANC-1; in short: as §1
# [24] = Cytotoxicity against human Patu-T cells by crystal violet staining; format: functional, cell-based; conditions: PaTu 8988t; in short: as §1
# [25] = Cytotoxicity against human Patu-02 cells assessed as increase of cell death at 3.3 uM after 48 hrs using propidium iodide staining by cytofluorometric analysis; format: functional; in short: as §2
# COLO357 = experiment: Cytotoxicity against human Colo-357 cells expressing MRP5 assessed as cell killing after 48 hrs using propidium iodide staining by cytofluorometric analysis; format: functional, cell-based; in short: as §3
# [26] = Cytotoxicity against human Colo-357 cells by crystal violet staining; format: functional, cell-based; conditions: COLO357; in short: as §1
# [27] = Induction of BCRP expression in human Patu-T cells after 6 months by RT-PCR analysis relative to control; format: ADME, cell-based; conditions: patu 8988t, 4383 h; in short: as §4
# [28] = Cytotoxicity against human T3M4 cells by crystal violet staining; format: functional, cell-based; in short: as §1
# [29] = target: T1, ATP-binding cassette sub-family C member 5; experiment: Activity at MRP5 in human Colo-357 cells assessed as decrease of drug accumulation after 2 hrs relative to wild type cells; format: ADME, cell-based; set-up: scale not given: the % may be the effect or the level left; conditions: colo357, 2 h
# In short: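 Stably transfected Colo-357 (pcDNA3.1/hygro-MRP5 vs empty vector, hygromycin B selected), subconfluent, seeded in triplicate, grown overnight, then incubated at 37°C with 7.6 M [14C]5-FU (0.4 Ci/ml, 52 mCi/mmol) for timed intervals. Washed with ice-cold PBS, lysed in 0.2% SDS, scintillation counted, normalised to protein.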
smiles,measurement,setting,value
O=c1[nH]cc(F)c(=O)[nH]1 [FLUOROURACIL],IC50,[1],2970 nM
same,Activity,[2],80%
same,Activity,[3],36%
same,Activity,[4],45.4%
same,Activity,PaTu 8988t,inactive
same,IC50,[5],3950 nM
same,Activity,[6],26.4%
same,Activity,[7],53%
same,Activity,[8],16.4%
same,IC50,[9],33200 nM
same,Activity,[10],44.9%
same,fold induction,MRP5 [11],4.3
same,fold induction at 4383 h,MRP4,2.5
same,Activity,[12],31.2%
same,Activity,[13],94%
same,fold change (FC),[14],2.1
same,Activity,[15],27%
same,Activity,[16],39.1%
same,Activity,[17],53%
same,IC50,[18],2930 nM
same,Activity,[19],63%
same,Activity,[20],66%
same,fold induction at 4383 h,MRP5 [21],2.4
same,Activity,[22],54.6%
same,IC50,DAN-G,4380 nM
same,IC50,[23],3940 nM
same,IC50,[24],2080 nM
same,Activity,[25],10%
same,Activity,COLO357,inactive
same,IC50,[26],2050 nM
same,Activity,[27],Not Active
same,IC50,[28],330 nM
same,Activity,[29],59.2%
Sc1ncnc2nc[nH]c12 [MERCAPTOPURINE ANHYDROUS],IC50,[1],2450 nM
same,IC50,[5],9690 nM
same,IC50,[18],11100 nM
same,IC50,DAN-G,4060 nM
same,IC50,[23],6390 nM
same,IC50,[24],4090 nM
same,IC50,[26],6120 nM
same,IC50,[28],2630 nM
Nc1ccn([C@@H]2O[C@H](CO)[C@@H](O)C2(F)F)c(=O)n1 [GEMCITABINE],IC50,[1],4 nM
same,IC50,[5],3.4 nM
same,IC50,[18],3.2 nM
same,IC50,DAN-G,3.4 nM
same,IC50,[23],1 nM
same,IC50,[24],2.8 nM
same,IC50,[26],0.36 nM
same,IC50,[28],1.5 nM
Nc1nc2[nH]cnc2c(=S)[nH]1 [THIOGUANINE],IC50,[1],2800 nM
same,IC50,[5],2260 nM
same,IC50,[18],2210 nM
same,IC50,DAN-G,4320 nM
same,IC50,[23],8310 nM
same,IC50,[24],3430 nM
same,IC50,[26],2090 nM
same,IC50,[28],1280 nM
